# Experimental data: article PMC3198121 (Journal of Medicinal Chemistry, 2011)
# Experiments:
# Assay type in all cases: cell-based
# [1] = target: T1, GPR35 (Homo sapiens, UniProt Q9HC97); test: DMR agonist assay in HT-29 cells; details: for fold decrease in potency relative to 16a: compared with compound 16a; for agonist type in DMR assay: compared to zaprinast
# [2] = target: T1, GPR35; details: HT29; for blockage of the compound-induced DMR by compound 17: compound 17 at 64 μM
# [3] = target: T1, GPR35; test: Tango β-arrestin translocation gene reporter assay in Tango GPR35-bla U2OS cells; details: for agonist type in Tango β-arrestin translocation assay: compared to zaprinast; for Tango assays % zaprinast: efficacy relative to zaprinast, Tango GPR35-bla U2OS cells
# [4] = target: T1, GPR35; test: Receptor internalization assay in HT29; details: HT-29; 1 μM 16a, 10 μM 15a; 1 h at 37 °C
# Summary of the method: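 HT29 cells seeded at 10000/well on chamber slides, 24 h at 37 °C, then exposed to compound or matching DMSO for 1 h at 37 °C. Cells were fixed in 4% formaldehyde for 15 min and blocked/permeabilized for 2 h (goat serum, BSA, Triton X-100). Staining used anti-GPR35 T-14 (intracellular epitope, 1:500, 24 h), then Alexa Fluor 594 anti-goat (1:500, 1 h RT), with DAPI nuclei. Read by confocal imaging.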
# [5] = target: T1, GPR35; test: DMR agonist assay after shRNA knockdown of GPR35 in HT29; details: all compounds at 10 μM; n = 4; mock transfection as control
# Summary of the method: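 HT29 cells seeded at 5000/well on biosensor plates, 24 h at 37 °C, then transiently transfected (Effectene, 0.05 μg plasmid DNA) with GPR35 shRNA in GFP-expressing pGFP-V-RS vector or control plasmid. Medium was renewed next day. About 48 h post-transfection, cells were washed into HBSS (20 mM Hepes, pH 7.1) and equilibrated 1 h at 26 °C. Label-free DMR was recorded kinetically after a 2 min baseline and compound addition.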
# [6] = target: T1, GPR35; details: zaprinast 1 μM in DMSO treated cells; n = 90
# T1 sequence (Q9HC97 whole entry): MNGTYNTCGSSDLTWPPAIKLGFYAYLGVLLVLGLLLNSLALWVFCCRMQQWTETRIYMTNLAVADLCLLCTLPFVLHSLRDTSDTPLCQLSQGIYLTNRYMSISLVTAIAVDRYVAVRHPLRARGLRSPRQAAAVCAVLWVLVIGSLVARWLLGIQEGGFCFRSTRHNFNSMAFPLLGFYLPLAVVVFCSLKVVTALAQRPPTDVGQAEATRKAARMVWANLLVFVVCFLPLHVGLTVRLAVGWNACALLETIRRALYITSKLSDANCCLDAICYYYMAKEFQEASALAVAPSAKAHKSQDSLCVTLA
SMILES,blockage of the compound-induced DMR by compound 17 [2],response in Tango assay [3],agonist type in Tango β-arrestin translocation assay [3],effect of shRNA knockdown of GPR35 on the compound-induced DMR [5],also measured
"CC1=C(C#N)C(=C(C#N)C#N)OC1(C)c1ccc(Cl)c(Cl)c1Cl (centres unmarked) [Compound 5, 2-(3-cyano-4,5-dimethyl-5-(2,3,4-trichlorophenyl)furan-2(5H)-ylidene)malononitrile]",only partially suppressed,–,–,–,"fold decrease in potency to trigger DMR signal relative to 1 ([1]; DMR EC50, compared with compound 1): 350 fold"
"O=C(O)c1cc2sccc2s1 [Compound 10, Thieno[3,2-b]thiophene-2-carboxylic Acid]",–,detectable responses,partial agonists,–,fold decrease in potency relative to 16a ([1]; DMR EC50): over 600 fold
"CC1=C(C#N)C(=C(C#N)C#N)OC1(c1ccccc1)C(F)(F)F (centres unmarked) [Compound 3, 2-(3-cyano-4-methyl-5-phenyl-5-(trifluoromethyl)furan-2(5H)-ylidene)malononitrile]",–,dose-dependent and saturable responses,partial agonists,–,–
"COC(=O)c1cnn(-c2ccc(F)cc2F)c1/C=N/NC(=S)NC(C)(C)C [Compound 17, methyl-5-[(tert-butylcarbamothioylhydrazinylidene)methyl]-1-(2,4-difluorophenyl)-pyrazole-4-carboxylate, reference compound]",–,–,–,–,DMR agonist activity in HT-29 [1]: did not lead to any detectable DMR; blockage of the zaprinast DMR by compound 17 ([2]; compound 17 at 64 μM (highest dose)): almost completely blocked
"CCOC(=O)c1sc2c(Br)csc2c1C [Compound 15a, Ethyl 6-Bromo-3-methylthieno[3,2-b]thiophene-2-carboxylate]",–,–,–,–,internalization of endogenous GPR35 [4]: unable to trigger receptor internalization
"CCCCCCc1c(C(=O)O)sc2ccsc12 [Compound 11, 3-Hexylthieno[3,2-b]thiophene-2-carboxylic Acid]",only partially suppressed,detectable responses,partial agonists,–,fold decrease in potency relative to 16a ([1]; DMR EC50): about 54 fold
"CC1=C(C#N)C(=C(C#N)C#N)OC1(C)C [Compound 9, 2-(3-Cyano-4,5,5-trimethylfuran-2(5H)-ylidene)malononitrile]",–,detectable responses,partial agonists,significantly attenuated,Tango assays % zaprinast [3]: weak
"CCCOc1ccccc1-c1nc2[nH]nnc2c(=O)[nH]1 [zaprinast, reference compound]",–,–,–,significantly attenuated,"DMR assays % zaprinast ([1]; efficacy relative to zaprinast, HT-29, DMR amplitude at 8 min post stimulation): 100 ± 5%; DMR amplitude, maximal response ([1]; zaprinast 1 μM (saturating dose), about 8 min poststimulation, n = 32): 246 ± 11 pm; zaprinast DMR amplitude in the desensitization step (positive control) [6]: 238 ± 25 pm; Tango assays % zaprinast [3]: 100 ± 7%"
"CC1=C(C#N)C(=C(C#N)C#N)OC1(C)c1ccc(Cl)c(Cl)c1 (centres unmarked) [Compound 1, 2-(3-cyano-5-(3,4-dichlorophenyl)-4,5-dimethylfuran-2(5H)-ylidene)malononitrile]",–,dose-dependent and saturable responses,partial agonist,significantly attenuated,agonist type in DMR assay [1]: full agonist
"CC1=C(C#N)C(=C(C#N)C#N)OC1(C)c1ccc(F)cc1F (centres unmarked) [Compound 8, 2-(3-cyano-5-(2,4-difluorophenyl)-4,5-dimethylfuran-2(5H)-ylidene)malononitrile]",only partially suppressed,–,–,–,–
"CC1=C(C#N)C(=C(C#N)C#N)OC12CCCCC2 [Compound 7, 2-(3-cyano-4-methyl-1-oxaspiro[4.5]dec-3-en-2-ylidene)malononitrile]",only partially suppressed,detectable responses,partial agonists,–,Tango assays % zaprinast [3]: weak
"Cc1csc2c1sc1cc(C(=O)O)sc12 [Compound 13, 5-Methyldithieno[3,2-b:2′,3′-d]thiophene-2-carboxylic Acid]",only partially suppressed,detectable responses,partial agonists,significantly attenuated,–
"CCCCCCc1csc2cc(C(=O)O)sc12 [Compound 12, 6-Hexylthieno[3,2-b]thiophene-2-carboxylic Acid]",–,detectable responses,partial agonists,–,–

# Continued, in another order:
blockage of the compound-induced DMR by compound 17 [2],response in Tango assay [3],agonist type in Tango β-arrestin translocation assay [3],effect of shRNA knockdown of GPR35 on the compound-induced DMR [5],SMILES,also measured
–,dose-dependent and saturable responses,partial agonists,–,"CCCCCCCCCCCc1c(C(=O)O)sc2c(Br)csc12 [Compound 16c, 6-Bromo-3-undecylthieno[3,2-b]thiophene-2-carboxylic Acid]",–
–,dose-dependent and saturable responses,full agonist,significantly attenuated,"Cc1c(C(=O)O)sc2c(Br)csc12 [Compound 16a, 6-Bromo-3-methylthieno[3,2-b]thiophene-2-carboxylic Acid]",agonist type in DMR assay [1]: full agonist; internalization of endogenous GPR35 [4]: significant internalization
–,detectable responses,partial agonists,–,"CCCCCCCCc1c(C(=O)O)sc2c(Br)csc12 [Compound 16b, 6-Bromo-3-octylthieno[3,2-b]thiophene-2-carboxylic Acid]",–
